Laboratory results as given in the RNAGym collection of RNA variant scans (doi:10.1126/science.aae0568).
Variants at the floor of the assay were thinned out.

B1: tRNA (parent)
chain: GUUCCGUUGGCGUAAUGGUAACGCGUCUCCCUCCUAAGGAGAAGACUGCGGGUUCGAGUCCCGUACGGAACG

Variants of: B1
Experiment: yeast fitness relative to wild type (ratio to wild type); higher = fitter; tRNA-Arg(CCU), competitive growth, 37 C, YPD
Procedure, shortened: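 Variants of the tRNA-Arg(CCU) gene were chemically synthesised with a 3% per-site mutation rate across 69 sites and placed at the native genomic locus in Saccharomyces cerevisiae. Six parallel replicates of the pooled strains were competed in YPD at 37°C for 24 hours, and gene amplicons from the start and end populations were read by 100-nucleotide paired-end sequencing. Darwinian fitness relative to wild type was derived from changes in genotype frequencies. Genotypes required ≥ 100 starting reads, and estimates < 0.5 were set to 0.5.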

Variant	yeast fitness
U7C G17A C62U	≤ 0.5
U7A G56A	0.673
U7G A57G	0.72
U7C C11G U32G	≤ 0.5
U7A G23C C31U	≤ 0.5
U7C U8A C62U	≤ 0.5
U7C A14G C33G G68C	≤ 0.5
U7A U16C G17A C29U C31A G58A	≤ 0.5
U7C C30U C61A	≤ 0.5
U7A G41C U54A	0.588
U7C A14G A43G A69C	≤ 0.5
U7C G17C A20G C27A G48A	0.509
U7C C49U	0.873
U7C C34U A45C C60G A65C	≤ 0.5
U7A U26G U32G A42U A45G A69U	≤ 0.5
U7C G48C	0.828
U7C G48A	0.884
U7G A15C C24U A43G G51A U54C G67C	0.78
U7A G12C A20G C34U C49G	≤ 0.5
U7C C30U C34A C46U G58A A65U	≤ 0.5
U7C A21U C30U C33G A70U	≤ 0.5
U7C G68A	0.87
U7C A21G	0.761
U7G C27G U28G	0.531

Variant	yeast fitness
U7A U8A G25A G67C	≤ 0.5
U7C G9A U13C A21U G38C C46A	≤ 0.5
U7A G17A C29U	≤ 0.5
U7C G41U G58C	≤ 0.5
U7C C49A C62U A70U	≤ 0.5
U7G A70U	1.01
U7C A15U C29A G38C	≤ 0.5
U7A U16C A21U U26A	0.537
U7C A45C A70G	≤ 0.5
U7A U8A G10C C27G C34G A45C G68U	≤ 0.5
U7C U26A	0.777
U7C U26G	0.649
U7C U28C C55U	≤ 0.5
U7G A15G	0.913
U7C C22U C29G G56A A70U	≤ 0.5
U7C A57U	0.749
U7G C11A C22G C30G	≤ 0.5
U7A U32C	0.764
U7A U32A	0.588
U7C U13C C31G C34U C55U G58A C61U	≤ 0.5
U7C C22A A45C C46U	≤ 0.5
U7C A20U A40C C46U C55G A70U	0.582
U7A G44C G63A	≤ 0.5
U7C C27U	0.875

Variant	yeast fitness
U7G A21C G44C A69U	≤ 0.5
U7A G25U U32A G41A C61U	0.589
U7C C33G A37G A70G	≤ 0.5
U7C C11A	0.556
U7A U8C C29U	≤ 0.5
U7A G52A	0.582
U7A U32G C33G A70U	≤ 0.5
U7A U32G C33A C62G C66U	≤ 0.5
U7G C24U A45G	0.601
U7C U8A A20G C24G U64C	≤ 0.5
U7G C24U C33U	0.568
U7G C29G C46U A65U	≤ 0.5
U7G C30U A36G C55G	≤ 0.5
U7G C27G A40U C49G	≤ 0.5
U7C C33A A40U A57C	0.662
U7C U53G	≤ 0.5
U7C A20G C24U C49A G67C	≤ 0.5
U7C C24G	0.645
U7C A40G A42G G48A G56C	≤ 0.5
U7C C31G A45U	≤ 0.5
U7C C29G	0.677
U7C C29U	0.754
U7A U47A	0.643
U7A U47G	0.557

Variant	yeast fitness
U7G A21C U59A	≤ 0.5
U7C A37C C60G G63A A65U A70C	≤ 0.5
U7A G17C C24G C29A G58C A69C	≤ 0.5
U7C C33U G67A	≤ 0.5
U7C U35C	0.86
U7C C11U A37C	≤ 0.5
U7A G17A	0.731
U7C G63C	0.611
U7C C29A A65G	≤ 0.5
U7G C22G G50A	0.514
U7G A40U	0.985
U7A G39C A43C G44C U47C C61U	≤ 0.5
U7G A36C	0.614
U7G C11G C34U G41A	0.525
U7C U64A	0.923
U7A G67U	0.771
U7A G17A C30A A65C	≤ 0.5
U7C G67U A70U	0.544
U7C C31U A57U A69C	≤ 0.5
U7C C46U C61A G67A	0.561
U7C G10C C24U C46U G63C	≤ 0.5
U7C G18A G41A A42C G50C A70G	≤ 0.5
U7A U28A U32G G50C U54C	≤ 0.5
U7C C49G G63A	0.748

Variant	yeast fitness
U7C C22G C24A G25C C66G	≤ 0.5
U7C G41A A42C G50C	0.592
U7C C34U C49A G56C C62A A65C	≤ 0.5
U7G C27G C30A C62G	≤ 0.5
U7C C33G A40G	≤ 0.5
U7C C27U A43U C61U	≤ 0.5
U7G C29G C46U G50U	≤ 0.5
U7C A15U C34A G39C A40C G56C C61G C62G G68C	≤ 0.5
U7C U13A C24U G50U G51A U59A A65C	≤ 0.5
U7C A42U A70U	0.584
U7C G38A G50A G58A U59A	0.579
U7C G44C	0.84
U7G A15G U19C A21G G41A	0.535
U7C U16G C29U C31A C46U	0.566
U7C G9A C31G	0.77
U7C A15U A69U	0.527
U7C A14C C30G A40C A43U C55U	0.64
U7A G12A U64A	≤ 0.5
U7A U16C C24G C30G A36U	≤ 0.5
U7A G18A C29G A37G C60A C62G	≤ 0.5
U7C A37G C49A	≤ 0.5
U7C U32G G68C	≤ 0.5
U7A U8G A69C	≤ 0.5
U7C A20U C29U C30G C34A U35A C66A	≤ 0.5

Variant	yeast fitness
U7G A20G C27U C49G G52C A70G	≤ 0.5
U7G C27G G39C U47C C49G A57G	≤ 0.5
U7A G23C C33G C46U U64C	0.579
U7C G17A C55A	≤ 0.5
U7A U19C C27G A43U U47A A65U G67C	≤ 0.5
U7C C30U	0.826
U7G A14G U35G C46A G63C A65U	≤ 0.5
U7C U53A A70G	≤ 0.5
U7C A15G G18C	≤ 0.5
U7C G41A A42C G50C A70G	0.571
U7C U32G	0.576
U7A G52C G56A	0.554
U7C G12A C31U G52A	≤ 0.5
U7A U16C A65U	0.688
U7C C62G	0.61
U7C C62U	0.802
U7C A14C A65G A70C	≤ 0.5
U7G C29A C34A C62A	≤ 0.5
U7G A15C U16A C33G A37C C49A U53C	≤ 0.5
U7C C33G	0.58
U7C A14G A43U C49G	≤ 0.5
U7G C11U G12C C33U G58C	≤ 0.5
U7G C27U	0.792
U7C A37C C60G A65U A70C	0.569

Variant	yeast fitness
U7C A14G A20C A57G	≤ 0.5
U7C C11A C30G C66U A69U	≤ 0.5
U7A U19G A70G	≤ 0.5
U7A G18C C22U C24U C60U	≤ 0.5
U7C C31G C33A C66A	≤ 0.5
U7G A65G C66U	0.876
U7G A14U U19A C22U C61A	≤ 0.5
U7C A21G A42U G58A	0.552
U7G C22G U28A C31G C55A G68C	≤ 0.5
U7G A21G U26C C31A G38C	≤ 0.5
U7C U32C C33G A70G	≤ 0.5
U7C A14U G68A	≤ 0.5
U7A U26C U64A	≤ 0.5
U7C G9A U13C A21U G56A	≤ 0.5
U7C C34U G52C	0.579
U7C A37C A40C A45U A57C A70C	≤ 0.5
U7C G41A A42C G50C G67C	≤ 0.5
U7C G9C G23A A36C C66A	0.544
U7C A43G U47C U59C	≤ 0.5
U7A G23A A42G C62U	≤ 0.5
U7C U8A C27U	≤ 0.5
U7C C11A C27G A57G	≤ 0.5
U7A U16A A21G C29G C34A A65U C66U	≤ 0.5
